pIC50: −log10 of the molar value. Blank lines part the entries; values can stand above or below the compound they belong to. Active and inactive are the calls of the source. The calls are words filed in the database; no cut-off is given here. Where a SMILES comes first, the peptide text is derived from it. The star is where a group is joined. Cbz = O=C(OCc1ccccc1)*
Experiments:
[1] = molecular target: T1, Proteasome Macropain subunit MB1 (Homo sapiens, UniProt P28074); assay: Inhibition of chymotrypsin-like activity of 20S proteasome in imatinib-resistant human SUP-B15 cells using Suc-LLVY aminoluciferin as substrate after 2 hrs by proteasome-Glo assay; format: cell-based
T1 sequence (P28074 whole entry): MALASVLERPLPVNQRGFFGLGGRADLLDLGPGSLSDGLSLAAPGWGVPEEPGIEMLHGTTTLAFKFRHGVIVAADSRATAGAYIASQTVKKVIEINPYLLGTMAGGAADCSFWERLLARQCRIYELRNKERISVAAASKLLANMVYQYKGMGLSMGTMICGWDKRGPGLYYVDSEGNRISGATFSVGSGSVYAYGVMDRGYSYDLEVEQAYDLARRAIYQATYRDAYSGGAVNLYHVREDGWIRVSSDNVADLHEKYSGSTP

[2] = molecular target: T1, Proteasome Macropain subunit MB1; assay: Inhibition of chymotrypsin-like activity of 20S proteasome in human SEM cells using Suc-LLVY aminoluciferin as substrate after 2 hrs by proteasome-Glo assay; format: cell-based
[3] = molecular target: T1, Proteasome Macropain subunit MB1; assay: Inhibition of chymotrypsin-like activity of 20S proteasome in human HL60 cells using Suc-LLVY aminoluciferin as substrate after 2 hrs by proteasome-Glo assay; format: cell-based
Homo sapiens = species on record: Homo sapiens; assay: Inhibition of proteasome in human HL60 cells assessed as increase in cleaved PARP expression at 1 to 100 nM after 24 hrs by immunoblot assay; format: cell-based
Summary of the method: (§1)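 Cells exposed for 24 h at indicated concentrations; lysates immunoblotted for acetyl-α-tubulin, acetyl-histone H3, PARP, with GAPDH as loading control.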

PBMC = assay: cells; format: ADME, cell-based; conditions: Homo sapiens, 72 h
SUP-B15 [4] = assay: Inhibition of proteasome in imatinib-resistant human SUP-B15 cells assessed as increase in cleaved PARP expression at 1 to 100 nM after 24 hrs by immunoblot assay; format: cell-based
Summary of the method: (§2)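 Cells treated with compounds for 24 h; lysates immunoblotted for PARP alongside acetyl-α-tubulin, acetyl-histone H3 and GAPDH.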

SEM cells [5] = assay: Inhibition of proteasome in human SEM cells assessed as increase in aggresome accumulation at 10 nM after 18 hrs by fluorescence microscopic method; format: cell-based
Summary of the method: (§3)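 Cells treated 18 h, then stained with a proteostat aggresome dye plus DNA stain. Imaged by fluorescence microscopy (63X objective) or analysed by FACS, with aggresome propensity factor from relative mean fluorescence intensity.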

SEM cells [6] = assay: Inhibition of proteasome in human SEM cells assessed as increase in aggresome accumulation at 10 nM after 18 hrs by FACS analysis; format: cell-based; summary of the method: as §3
SEM cells [7] = assay: Inhibition of proteasome in human SEM cells assessed as increase in cleaved PARP expression at 1 to 100 nM after 24 hrs by immunoblot assay; format: cell-based; summary of the method: as §2
SEM cells [8] = assay: Inhibition of proteasome in human SEM cells assessed as increase in aggresome accumulation at 3 uM after 18 hrs by FACS analysis; format: cell-based; summary of the method: as §3
SEM cells [9] = assay: Inhibition of proteasome in human SEM cells assessed as increase in aggresome accumulation at 3 uM after 18 hrs by fluorescence microscopic method; format: cell-based
Summary of the method: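 SEM cells exposed for 18 h, then labeled with a proteostat aggresome detection kit with DNA counterstain per kit guidelines; aggresomes imaged by fluorescence microscopy with a 63X objective.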

[10] = molecular target: T2, Protein deacetylase HDAC6 (Homo sapiens) (UniProt Q9UBN7); assay: Inhibition of HDAC6 in human SEM cells assessed as increase in acetyl-histone H3 expression at 0.1 to 10 uM after 24 hrs by immunoblot assay; format: cell-based; summary of the method: as §1
T2 sequence (whole entry): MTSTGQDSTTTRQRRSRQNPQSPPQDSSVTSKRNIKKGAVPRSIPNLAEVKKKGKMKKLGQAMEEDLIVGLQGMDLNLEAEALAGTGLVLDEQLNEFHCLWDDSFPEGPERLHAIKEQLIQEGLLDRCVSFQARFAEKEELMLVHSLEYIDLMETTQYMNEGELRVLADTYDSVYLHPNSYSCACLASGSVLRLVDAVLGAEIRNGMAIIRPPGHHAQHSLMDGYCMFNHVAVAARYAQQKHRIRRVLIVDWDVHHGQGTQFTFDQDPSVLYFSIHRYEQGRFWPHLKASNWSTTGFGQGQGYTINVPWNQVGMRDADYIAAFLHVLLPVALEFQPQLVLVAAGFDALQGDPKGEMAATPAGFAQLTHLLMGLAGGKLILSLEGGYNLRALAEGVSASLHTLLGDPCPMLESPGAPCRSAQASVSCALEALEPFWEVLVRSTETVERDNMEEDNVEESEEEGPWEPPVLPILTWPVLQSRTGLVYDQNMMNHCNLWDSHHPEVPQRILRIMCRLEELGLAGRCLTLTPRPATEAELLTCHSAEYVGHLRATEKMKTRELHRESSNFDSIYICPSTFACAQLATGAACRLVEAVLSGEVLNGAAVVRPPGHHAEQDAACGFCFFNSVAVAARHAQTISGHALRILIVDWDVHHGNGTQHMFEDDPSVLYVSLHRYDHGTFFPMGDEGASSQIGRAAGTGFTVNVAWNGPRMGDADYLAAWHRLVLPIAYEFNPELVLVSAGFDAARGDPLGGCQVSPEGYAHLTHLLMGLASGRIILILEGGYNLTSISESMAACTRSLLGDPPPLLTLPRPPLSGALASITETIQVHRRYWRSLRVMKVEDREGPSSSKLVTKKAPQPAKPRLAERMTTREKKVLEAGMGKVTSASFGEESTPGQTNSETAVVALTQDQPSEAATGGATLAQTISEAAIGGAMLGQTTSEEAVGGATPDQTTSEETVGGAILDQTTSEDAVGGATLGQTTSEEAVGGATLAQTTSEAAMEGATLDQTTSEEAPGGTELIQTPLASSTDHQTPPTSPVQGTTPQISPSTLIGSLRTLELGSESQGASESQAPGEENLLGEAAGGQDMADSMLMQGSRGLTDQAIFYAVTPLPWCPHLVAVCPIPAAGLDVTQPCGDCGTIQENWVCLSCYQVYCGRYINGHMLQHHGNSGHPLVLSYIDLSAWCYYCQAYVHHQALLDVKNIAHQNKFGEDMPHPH

[11] = molecular target: T2, Protein deacetylase HDAC6 (Homo sapiens); conditions: SUP-B15, 0.1 to 10 uM
[12] = Cytotoxicity against human BCP-ALL cells derived from patient 4 after 72 hrs by CellTiter-Glo luminescent cell viability assay; format: functional, cell-based
[13] = Cytotoxicity against human BCP-ALL cells derived from patient 2 after 72 hrs by CellTiter-Glo luminescent cell viability assay; format: functional, cell-based
Summary of the method: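 Compounds dispensed digitally at increasing concentrations, 50 nM–25 μM; viability read by CellTiter-Glo luminescence after 72 h. Raw data normalized to controls, IC50 from sigmoid dose curve by non-linear regression. Patient samples: primary cells from newly diagnosed or relapsed patients, cultured in stem cell expansion or mononuclear cell medium.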

SEM cells [14] = assay: Cytotoxicity against human SEM cells after 72 hrs by CellTiter-Glo luminescent cell viability assay; format: functional, cell-based
Summary of the method: (§4)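 Inhibitors dispensed in increasing concentrations (50 nM–25 μM) and cells exposed 72 h. Viability read by ATP-dependent luminescence (CellTiter-Glo). Raw data normalized to controls. IC50 obtained by sigmoid dose–response fit with non-linear regression.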

[15] = molecular target: T2, Protein deacetylase HDAC6 (Homo sapiens); assay: Inhibition of HDAC6 in imatinib-resistant human SUP-B15 cells assessed as increase in acetyl-alpha tubulin expression at 0.1 to 10 uM after 24 hrs by immunoblot assay; format: cell-based; summary of the method: as §1
[16] = Cytotoxicity against human RPMI18226 cells after 72 hrs by CellTiter-Glo luminescent cell viability assay; format: functional, cell-based; conditions: RPMI18226, 72 h
KCL-22 [17] = assay: Cytotoxicity against imatinib-resistant human KCL22 cells after 72 hrs by CellTiter-Glo luminescent cell viability assay; format: functional, cell-based; conditions: KCL-22, 72 h; summary of the method: as §4
SUP-B15 [18] = assay: Cytotoxicity against imatinib-resistant human SUP-B15 cells after 72 hrs by CellTiter-Glo luminescent cell viability assay; format: functional, cell-based; conditions: SUP-B15, 72 h
[19] = molecular target: T2, Protein deacetylase HDAC6 (Homo sapiens); conditions: SEM, 0.1 to 10 uM
SEM cells [20] = assay: Antiproliferative activity against human SEM cells at IC50 to 2 times IC50 after 24 to 72 hrs by trypan exclusion method; format: functional, cell-based
[21] = Cytotoxicity against human BCP-ALL cells derived from patient 3 after 72 hrs by CellTiter-Glo luminescent cell viability assay; format: functional, cell-based
[22] = molecular target: T2, Protein deacetylase HDAC6 (Homo sapiens); assay: Inhibition of HDAC6 in human HL60 cells assessed as increase in acetyl-alpha tubulin expression at 0.1 to 10 uM after 24 hrs by immunoblot assay; format: cell-based; summary of the method: as §1
[23] = Cytotoxicity against human BCP-ALL cells derived from patient 1 after 72 hrs by CellTiter-Glo luminescent cell viability assay; format: functional, cell-based
[24] = molecular target: T2, Protein deacetylase HDAC6 (Homo sapiens); assay: Inhibition of HDAC6 in human HL60 cells assessed as increase in acetyl-histone H3 expression at 0.1 to 10 uM after 24 hrs by immunoblot assay; format: cell-based; summary of the method: as §1
KCL-22 [25] = assay: Cytotoxicity against human KCL22 cells after 72 hrs by CellTiter-Glo luminescent cell viability assay; format: functional, cell-based; conditions: KCL-22, 72 h; summary of the method: as §4
HL-60 = assay: Cytotoxicity against human HL60 cells after 72 hrs by CellTiter-Glo luminescent cell viability assay; format: functional, cell-based; conditions: HL-60, 72 h
[26] = molecular target: T2, Protein deacetylase HDAC6 (Homo sapiens); conditions: 0.1 to 10 uM
[27] = molecular target: T2, Protein deacetylase HDAC6 (Homo sapiens); assay: Inhibition of HDAC6 in human SEM cells assessed as increase in acetyl-alpha tubulin expression at 0.1 to 10 uM after 24 hrs by immunoblot assay; format: cell-based; summary of the method: as §1
[28] = molecular target: T2, Protein deacetylase HDAC6 (Homo sapiens); assay: Inhibition of HDAC6 in imatinib-resistant human SUP-B15 cells assessed as increase in acetyl-histone H3 expression at 0.1 to 10 uM after 24 hrs by immunoblot assay; format: cell-based; summary of the method: as §1
[29] = molecular target: T2, Protein deacetylase HDAC6 (Homo sapiens); conditions: SEM, 1.6 uM

pIC50 [1]: < 4.60 | pIC50 [2]: < 4.60 | pIC50 [3]: < 4.60
SMILES: O=C(CCCCCCC(=O)Nc1ccccc1)NO [VORINOSTAT]

SMILES: CC(C)C[C@H](NC(=O)[C@H](Cc1ccccc1)NC(=O)c1cnccn1)B(O)O [BORTEZOMIB]
inhibition (Homo sapiens): Active | pIC50 (PBMC): > 7.46 | inhibition (SUP-B15 [4]): Active | inhibition (SEM cells [5]): Active | inhibition (SEM cells [6]): Active | inhibition (SEM cells [7]): Active

SMILES: CC(C)C[C@@H](C=O)NC(=O)[C@H](CC(C)C)NC(=O)[C@H](CC(C)C)NC(=O)OCc1ccccc1 (Cbz-Leu-Leu-Leu-aldehyde)
inhibition (SEM cells [8]): Active | inhibition (SEM cells [9]): Active

SMILES: O=C(CCCCCCNC(=O)c1cnc(N(c2ccccc2)c2ccccc2)nc1)NO [RICOLINOSTAT]
inhibition [10]: Active | inhibition [11]: Active | pIC50 [12]: 6.27 | pIC50 [13]: 6.24 | pIC50 (PBMC): > 5.44 | pIC50 [1]: < 4.60 | pIC50 (SEM cells [14]): 5.79 | inhibition [15]: Active | pIC50 [16]: 5.71 | pIC50 (KCL-22 [17]): 5.47 | pIC50 (SUP-B15 [18]): 5.45 | inhibition [19]: Active | Activity (SEM cells [20]): Active | pIC50 [21]: 5.35 | inhibition [22]: Active | pIC50 [23]: 6.54 | inhibition [24]: Active | pIC50 (KCL-22 [25]): 5.43 | pIC50 [2]: < 4.60 | pIC50 (HL-60): 5.63 | inhibition [26]: Active | inhibition [27]: Active | inhibition [28]: Active | pIC50 [3]: < 4.60 | inhibition [29]: Active
